As a reminder, the IC50 is the concentration needed to halve the response being measured. Higher therefore signals weaker potency.

Assay in all cases: radiolabelled iodothyronine uptake inhibition in transfected COS1 cells
What all share (format): cell-based

The target in test [1] is LAT1 (hSLC7A5, cotransfected with hSLC3A2) (Homo sapiens, UniProt Q01650). The method, boiled down:
(§1)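 COS1 cells cotransfected with 100 ng transporter vector, 100 ng hSLC3A2 (4F2 heavy chain), and 50 ng hCRYM to limit efflux; empty vector served as control. At 48 h post-transfection, cells were washed in BSA-free DPBS+Ca²⁺/Mg²⁺/0.1% glucose. They were then incubated at 37°C with 1 nM 3,3′-T2 plus [¹²⁵I]-3,3′-T2 (5 × 10⁴ cpm) and increasing inhibitor concentrations or vehicle. Finally, cells were rinsed, lysed in 0.1 N NaOH, and gamma-counted.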

Test [2] concerns the target T1, LAT2 (hSLC7A8, cotransfected with hSLC3A2) (Homo sapiens, UniProt Q9UHI5).
T1 sequence (Q9UHI5 1-535): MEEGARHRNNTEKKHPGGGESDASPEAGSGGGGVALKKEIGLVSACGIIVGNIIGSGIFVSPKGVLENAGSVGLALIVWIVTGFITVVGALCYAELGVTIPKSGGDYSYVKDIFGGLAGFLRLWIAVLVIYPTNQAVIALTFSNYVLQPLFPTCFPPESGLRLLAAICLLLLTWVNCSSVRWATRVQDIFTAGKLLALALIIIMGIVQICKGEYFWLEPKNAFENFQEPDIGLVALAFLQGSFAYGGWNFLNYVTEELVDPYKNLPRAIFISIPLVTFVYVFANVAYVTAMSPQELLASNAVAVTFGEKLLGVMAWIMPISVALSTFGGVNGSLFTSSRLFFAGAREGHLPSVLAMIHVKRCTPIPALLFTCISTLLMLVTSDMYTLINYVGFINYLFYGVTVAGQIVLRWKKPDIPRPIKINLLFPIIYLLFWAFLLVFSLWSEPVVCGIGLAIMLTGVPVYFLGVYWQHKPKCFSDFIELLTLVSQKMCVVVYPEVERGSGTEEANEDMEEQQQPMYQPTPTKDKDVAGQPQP
T1 sequence (P08195 2-529 partner): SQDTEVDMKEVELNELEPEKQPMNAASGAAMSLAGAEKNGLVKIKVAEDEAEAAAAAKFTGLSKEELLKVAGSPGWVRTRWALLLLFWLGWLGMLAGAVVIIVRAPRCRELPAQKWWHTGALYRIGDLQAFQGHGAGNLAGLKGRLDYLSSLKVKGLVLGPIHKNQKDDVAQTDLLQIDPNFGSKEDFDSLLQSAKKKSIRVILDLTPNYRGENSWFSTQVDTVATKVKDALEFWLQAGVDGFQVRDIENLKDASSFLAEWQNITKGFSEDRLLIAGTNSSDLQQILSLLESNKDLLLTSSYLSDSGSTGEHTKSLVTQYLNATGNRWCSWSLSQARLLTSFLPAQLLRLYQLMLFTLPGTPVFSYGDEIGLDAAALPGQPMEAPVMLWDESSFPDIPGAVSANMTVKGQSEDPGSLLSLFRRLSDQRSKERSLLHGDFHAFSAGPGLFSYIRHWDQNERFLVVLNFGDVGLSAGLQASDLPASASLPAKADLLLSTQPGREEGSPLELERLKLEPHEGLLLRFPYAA
In outline: as §1

Test [3] deals with T2, MCT10 (hMCT10) (Homo sapiens, UniProt Q8TF71).
T2 sequence (Q8TF71 1-515): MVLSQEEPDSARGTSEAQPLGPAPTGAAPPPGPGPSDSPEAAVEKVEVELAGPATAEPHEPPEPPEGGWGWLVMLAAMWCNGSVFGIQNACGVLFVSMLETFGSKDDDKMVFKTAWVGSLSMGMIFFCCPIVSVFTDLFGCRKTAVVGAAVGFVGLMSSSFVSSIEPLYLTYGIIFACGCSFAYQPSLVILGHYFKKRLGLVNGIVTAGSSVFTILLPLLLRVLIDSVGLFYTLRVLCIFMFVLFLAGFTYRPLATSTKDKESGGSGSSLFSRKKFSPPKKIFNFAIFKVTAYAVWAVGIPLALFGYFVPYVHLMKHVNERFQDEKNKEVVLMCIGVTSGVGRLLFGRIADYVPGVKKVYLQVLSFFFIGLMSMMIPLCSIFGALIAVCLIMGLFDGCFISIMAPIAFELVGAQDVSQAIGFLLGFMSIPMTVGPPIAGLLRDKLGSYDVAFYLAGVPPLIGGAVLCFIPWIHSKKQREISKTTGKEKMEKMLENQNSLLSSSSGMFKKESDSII

The target of test [4] is T3, OATP1A2 (Human (h) OATP1A2) (Homo sapiens, UniProt P46721).
T3 sequence (P46721 1-670): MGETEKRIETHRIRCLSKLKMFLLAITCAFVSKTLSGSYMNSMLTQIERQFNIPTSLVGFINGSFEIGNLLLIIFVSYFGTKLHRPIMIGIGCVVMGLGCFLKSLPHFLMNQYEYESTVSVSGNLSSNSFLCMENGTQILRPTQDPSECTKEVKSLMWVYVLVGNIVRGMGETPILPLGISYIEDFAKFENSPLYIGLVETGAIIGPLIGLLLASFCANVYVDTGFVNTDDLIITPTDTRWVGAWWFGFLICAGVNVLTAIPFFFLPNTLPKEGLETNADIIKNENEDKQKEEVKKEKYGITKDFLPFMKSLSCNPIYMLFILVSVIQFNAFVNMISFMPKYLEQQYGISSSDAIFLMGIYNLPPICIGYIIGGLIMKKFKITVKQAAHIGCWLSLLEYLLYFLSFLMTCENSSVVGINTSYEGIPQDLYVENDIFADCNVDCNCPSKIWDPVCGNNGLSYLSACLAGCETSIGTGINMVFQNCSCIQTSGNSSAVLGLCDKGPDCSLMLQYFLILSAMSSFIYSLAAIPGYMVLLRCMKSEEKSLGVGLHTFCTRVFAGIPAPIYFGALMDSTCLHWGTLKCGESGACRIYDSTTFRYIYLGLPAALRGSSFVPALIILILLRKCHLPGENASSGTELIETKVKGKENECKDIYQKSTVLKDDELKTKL

The target of test [5] is MCT8 (hMCT8) (Homo sapiens, UniProt P36021).
MCT8 (hMCT8), sequence (P36021 2-539): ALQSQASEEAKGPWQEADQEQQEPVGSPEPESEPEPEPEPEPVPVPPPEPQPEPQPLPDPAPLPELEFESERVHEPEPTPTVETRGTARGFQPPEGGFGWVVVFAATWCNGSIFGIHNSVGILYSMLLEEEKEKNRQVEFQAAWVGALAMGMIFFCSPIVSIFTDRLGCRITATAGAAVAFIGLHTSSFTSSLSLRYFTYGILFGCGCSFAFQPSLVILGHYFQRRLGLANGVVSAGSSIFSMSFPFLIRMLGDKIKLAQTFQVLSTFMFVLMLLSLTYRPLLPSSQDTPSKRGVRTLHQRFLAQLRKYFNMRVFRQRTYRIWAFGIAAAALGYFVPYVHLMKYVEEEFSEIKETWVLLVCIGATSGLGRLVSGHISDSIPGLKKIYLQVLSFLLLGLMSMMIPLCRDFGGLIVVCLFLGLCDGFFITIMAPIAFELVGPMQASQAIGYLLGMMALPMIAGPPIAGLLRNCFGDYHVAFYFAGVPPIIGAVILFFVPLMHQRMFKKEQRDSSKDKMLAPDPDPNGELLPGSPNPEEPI

LAT1 (hSLC7A5, cotransfected with hSLC3A2), sequence (Q01650 whole entry, one chain of several): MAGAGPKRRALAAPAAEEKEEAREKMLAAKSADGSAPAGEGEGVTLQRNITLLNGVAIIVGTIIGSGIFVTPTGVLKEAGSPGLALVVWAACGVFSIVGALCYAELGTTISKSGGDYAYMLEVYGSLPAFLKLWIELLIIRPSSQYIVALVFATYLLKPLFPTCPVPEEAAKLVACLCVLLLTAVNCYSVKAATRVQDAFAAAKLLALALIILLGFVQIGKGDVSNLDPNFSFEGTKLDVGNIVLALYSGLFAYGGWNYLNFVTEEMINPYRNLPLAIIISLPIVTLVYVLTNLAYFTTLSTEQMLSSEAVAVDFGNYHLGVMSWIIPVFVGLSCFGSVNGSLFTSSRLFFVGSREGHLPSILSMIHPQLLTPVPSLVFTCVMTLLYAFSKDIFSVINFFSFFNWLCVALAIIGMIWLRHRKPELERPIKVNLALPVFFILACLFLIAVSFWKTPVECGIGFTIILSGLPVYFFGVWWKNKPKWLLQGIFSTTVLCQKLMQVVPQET

Turning to `NC1(C(=O)O)CC2CCC1C2` (stereo not shown) [BCH, 2-Amino-2-norbornanecarboxylic acid], the IC50 in test [1] was 146 µM; in test [2], roughly 100 µM.

In the case of `N[C@@H](Cc1c[nH]c2ccccc12)C(=O)O` [L-tryptophan], the IC50 in test [3] is greater than 10000 µM.

`C[C@@H]1O[C@@H](O[C@H]2[C@H](Oc3cc(O)c4c(c3)O[C@H](c3ccc(O)cc3)CC4=O)O[C@H](CO)[C@@H](O)[C@@H]2O)[C@H](O)[C@H](O)[C@H]1O` [Naringin]: the IC50 in test [4] was 23 µM.

The compound `CO[C@H]1/C=C/O[C@@]2(C)Oc3c(C)c(O)c4c(O)c(c(/C=N/N5CCN(C)CC5)c(O)c4c3C2=O)NC(=O)/C(C)=C\C=C\[C@H](C)[C@H](O)[C@@H](C)[C@@H](O)[C@@H](C)[C@H](OC(C)=O)[C@@H]1C` [Rifampicin] registered an IC50 in test [4] of 50 µM.

As for `COc1cc([C@@H]2Oc3c(O)cc([C@H]4Oc5cc(O)cc(O)c5C(=O)[C@@H]4O)cc3[C@H]2CO)ccc1O` [Silychristin], the figures for the half-inhibitory concentration (IC50) in test [4] and in test [5] were greater than 10 µM and 0.12 µM, respectively.

Consider `COc1ccc(CCN(C)CCCC(C#N)(c2ccc(OC)c(OC)c2)C(C)C)cc1OC` (stereo not shown) [Verapamil], for which the values for the IC50 in test [4], in test [5] and in test [3] were 1.5 µM, roughly 100 µM and greater than 100 µM, respectively.
